Measured values published in ChEMBL document CHEMBL1177718, “Phosphoramidate ProTides of 2'-C-methylguanosine as highly potent inhibitors of hepatitis C virus. Study of their in vitro and in vivo properties” (J Med Chem, 2010).

How the values were obtained:
Plasma = assay: Dose normalized AUC in ICR mouse plasma at 50 mg/kg, po by LC-MS/MS analysis; type: ADME, organism-based; design: dose 50 mg/kg, route oral; conditions: in vivo
[1] = Cmax in ICR mouse plasma at 50 mg/kg, po by LC-MS/MS analysis; type: ADME, organism-based; design: dose 50 mg/kg, route oral
[2] = Metabolic stability in mouse plasma assessed as compound remaining at 1 ug/ml after 30 mins; type: ADME, cell-free; conditions: read-out: Stability
Hepatitis C virus = assay: Antiviral activity against HCV1b infected in human HuH7 cells assessed as inhibition of viral replication after 48 hrs by luciferase reporter gene assay; type: functional, organism-based, Hepacivirus hominis; conditions: genotype 1b, Huh-7, 48 h
How it was run: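 Huh7 cells carrying genotype 1b bicistronic subgenomic replicon, seeded 2 × 10⁴/well without G-418; compounds added 18-24 h later, 48 h exposure; 3× or 4× serial dilutions over 0.0001-10 μM in triplicate/quadruplicate; Renilla luciferase read-out versus untreated cells; EC₅₀ by four-parameter sigmoidal nonlinear regression; at least three independent assays.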

[3] = Metabolic stability in dog plasma assessed as compound remaining at 1 ug/ml after 30 mins; type: ADME, cell-free, Canis lupus familiaris; conditions: read-out: Stability
How it was run: (§1)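 Duplicate incubations; compound at final 1 μg/mL in plasma preincubated and kept at […]; samples taken at 30 or 240 min, quenched with ice-cold acetonitrile, centrifuged, supernatant diluted with water; parent quantified by LC-MS/MS (Polar-RP column, formic acid water/acetonitrile gradient, positive ion mode); % remaining reported.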

Homo sapiens [4] = species: Homo sapiens; assay: Metabolic stability in human plasma assessed as compound remaining at 1 ug/ml after 30 mins
[5] = Cytotoxicity against human HuH7 cells after 72 hrs by celltiter-glo assay; type: cell-based, Huh-7
How it was run: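 Replicon 1b Huh7 cells seeded 2 × 10⁴/well; after 24 h, 11 serial 2× dilutions from 100 μM (three repeats each) with no-compound control; 72 h at 37 °C, CO₂, log-phase growth; viability by CellTiter-Glo luminescence; CC₅₀ = concentration giving 50% signal.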

Homo sapiens [6] = species: Homo sapiens; assay: Metabolic stability in human plasma assessed as compound remaining at 1 ug/ml after 4 hrs
[7] = Metabolic stability in cynomolgus monkey plasma assessed as compound remaining at 1 ug/ml after 30 mins; type: ADME, cell-free, Macaca fascicularis; conditions: read-out: Stability; how it was run: as §1
[8] = Metabolic stability in rat plasma assessed as compound remaining at 1 ug/ml after 4 hrs; type: ADME, cell-free; conditions: read-out: Stability; how it was run: as §1
[9] = Metabolic stability in rat plasma assessed as compound remaining at 1 ug/ml after 30 mins; type: ADME, cell-free; conditions: read-out: Stability; how it was run: as §1
[10] = Metabolic stability in mouse plasma assessed as compound remaining at 1 ug/ml after 4 hrs; type: ADME, cell-free; conditions: read-out: Stability
[11] = Metabolic stability in cynomolgus monkey plasma assessed as compound remaining at 1 ug/ml after 4 hrs; type: ADME, cell-free, Macaca fascicularis; conditions: read-out: Stability; how it was run: as §1
[12] = Metabolic stability in dog plasma assessed as compound remaining at 1 ug/ml after 4 hrs; type: ADME, cell-free, Canis lupus familiaris; conditions: read-out: Stability; how it was run: as §1
[13] = Metabolic stability in human liver S9 fraction assessed as compound remaining at 10 uM after 60 mins by HPLC analysis in presence of NADP; type: ADME, subcellular; conditions: read-out: Stability
How it was run: (§2)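 Liver or intestinal S9 at final 1 mg/mL in 50 mM potassium phosphate, with or without NADPH-regenerating system (1.3 mM NADP, 3.3 mM glucose-6-phosphate, 0.4 U/mL G6PDH, 3.3 mM MgCl₂); 10 min preincubation at 37 °C; compound at final 10 μM; samples at start and 60 min quenched in cold acetonitrile, centrifuged, HPLC; % parent remaining.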

[14] = Metabolic stability in human intestine S9 fraction assessed as compound remaining at 10 uM after 60 mins by HPLC analysis in presence of NADP; type: ADME, tissue-based; conditions: read-out: Stability; how it was run: as §2
[15] = Metabolic stability in dog intestine S9 fraction assessed as compound remaining at 10 uM after 60 mins by HPLC analysis in presence of NADP; type: ADME, tissue-based, Canis lupus familiaris; conditions: read-out: Stability; how it was run: as §2
[16] = Metabolic stability in human intestine S9 fraction assessed as compound remaining at 10 uM after 60 mins by HPLC analysis in absence of NADP; type: ADME, tissue-based; conditions: read-out: Stability; how it was run: as §2
[17] = Metabolic stability in dog liver S9 fraction assessed as compound remaining at 10 uM after 60 mins by HPLC analysis in presence of NADP; type: ADME, subcellular, Canis lupus familiaris; conditions: read-out: Stability; how it was run: as §2
[18] = Metabolic stability in human liver S9 fraction assessed as compound remaining at 10 uM after 60 mins by HPLC analysis in absence of NADP; type: ADME, subcellular; conditions: read-out: Stability; how it was run: as §2
[19] = Metabolic stability in dog liver S9 fraction assessed as compound remaining at 10 uM after 60 mins by HPLC analysis in absence of NADP; type: ADME, subcellular, Canis lupus familiaris; conditions: read-out: Stability; how it was run: as §2

Row | AUC (Plasma) [ng·h/mL] | Cmax [1] [ng/mL] | remaining at 0.5 h, 1 ug/ml [2] [%] | EC50 (Hepatitis C virus) [nM] | remaining at 0.5 h, 1 ug/ml [3] [%] | remaining at 0.5 h, 1 ug/ml (Homo sapiens [4]) [%] | remaining at 0.5 h, 1 ug/ml [7] [%] | remaining at 4 h, 1 ug/ml [8] [%] | remaining at 0.5 h, 1 ug/ml [9] [%] | remaining at 4 h, 1 ug/ml [10] [%] | remaining at 4 h, 1 ug/ml [11] [%] | remaining at 4 h, 1 ug/ml [12] [%] | Compound | CC50 at 72 h [5] [nM] | further results
1 | – | – | – | 70 | – | – | – | – | – | – | – | – | C[C@H](NP(=O)(OC[C@H]1O[C@@H](n2cnc3c(=O)[nH]c(N)nc32)[C@](C)(O)[C@@H]1O)Oc1cccc2ccccc12)C(=O)OC1CCCC1 (stereo partly drawn) | > 100000 | –
2 | 52 | 668 | 67 | 1000 | 100 | 100 | – | – | – | – | – | – | Cc1ccccc1COC(=O)[C@@H](NP(=O)(OC[C@H]1O[C@@H](n2cnc3c(=O)[nH]c(N)nc32)[C@](C)(O)[C@@H]1O)Oc1cccc2ccccc12)C(C)C (stereo partly drawn) | > 100000 | –
3 | – | – | – | 1700 | – | – | – | – | – | – | – | – | CC(C)[C@H](NP(=O)(OC[C@H]1O[C@@H](n2cnc3c(=O)[nH]c(N)nc32)[C@](C)(O)[C@@H]1O)Oc1cccc2ccccc12)C(=O)OCCc1ccccc1 (stereo partly drawn) | > 100000 | –
4 | – | – | 0 | 100 | 95 | 100 | 98 | 0 | 0.4 | 0 | 81 | 90 | CCCCOC(=O)[C@H](C)NP(=O)(OC[C@H]1O[C@@H](n2cnc3c(=O)[nH]c(N)nc32)[C@](C)(O)[C@@H]1O)Oc1cccc2ccccc12 (stereo partly drawn) | > 100000 | remaining at 4 h, 1 ug/ml (Homo sapiens [6]): 97%
5 | – | – | 76 | 280 | – | – | – | – | – | – | – | – | COC(=O)[C@H](CCSC)NP(=O)(OC[C@H]1O[C@@H](n2cnc3c(=O)[nH]c(N)nc32)[C@](C)(O)[C@@H]1O)Oc1cccc2ccccc12 (stereo partly drawn) | > 100000 | remaining at 1 h, 10 µM [13]: 3%; remaining at 1 h, 10 µM [14]: 42%; remaining at 1 h, 10 µM [15]: 56%; remaining at 1 h, 10 µM [16]: 27%; remaining at 1 h, 10 µM [17]: 40%; remaining at 1 h, 10 µM [18]: 14%; remaining at 1 h, 10 µM [19]: 57%
6 | > 33 | 388 | 79 | 680 | 90 | 100 | – | – | – | – | – | – | CC(C)[C@H](NP(=O)(OC[C@H]1O[C@@H](n2cnc3c(=O)[nH]c(N)nc32)[C@](C)(O)[C@@H]1O)Oc1cccc2ccccc12)C(=O)OCc1cccc(Cl)c1 (stereo partly drawn) | – | –
7 | – | – | 76 | 340 | 100 | – | 96 | 0.5 | 2.3 | 32 | 93 | 100 | CSCC[C@H](NP(=O)(OC[C@H]1O[C@@H](n2cnc3c(=O)[nH]c(N)nc32)[C@](C)(O)[C@@H]1O)Oc1cccc2ccccc12)C(=O)OC(C)C (stereo partly drawn) | > 100000 | –

Row | Compound | AUC (Plasma) [ng·h/mL] | Cmax [1] [ng/mL] | remaining at 0.5 h, 1 ug/ml [2] [%] | EC50 (Hepatitis C virus) [nM] | remaining at 0.5 h, 1 ug/ml [3] [%] | remaining at 0.5 h, 1 ug/ml (Homo sapiens [4]) [%] | remaining at 0.5 h, 1 ug/ml [7] [%] | remaining at 4 h, 1 ug/ml [8] [%] | remaining at 0.5 h, 1 ug/ml [9] [%] | remaining at 4 h, 1 ug/ml [10] [%] | remaining at 4 h, 1 ug/ml [11] [%] | remaining at 4 h, 1 ug/ml [12] [%] | CC50 at 72 h [5] [nM] | further results
8 | CC(C)[C@H](NP(=O)(OC[C@H]1O[C@@H](n2cnc3c(=O)[nH]c(N)nc32)[C@](C)(O)[C@@H]1O)Oc1cccc2ccccc12)C(=O)OCC(C)(C)C (stereo partly drawn) | > 45 | 652 | 77 | 1500 | 79 | 91 | – | – | – | – | – | – | > 100000 | –
9 | CC(OC(=O)[C@H](C)NP(=O)(OC[C@H]1O[C@@H](n2cnc3c(=O)[nH]c(N)nc32)[C@](C)(O)[C@@H]1O)Oc1cccc2ccccc12)c1ccccc1 (mixture of isomers) | – | – | 2.2 | 95 | 97 | 86 | 100 | 0.3 | 0.7 | 0 | 88 | 93 | > 100000 | remaining at 4 h, 1 ug/ml (Homo sapiens [6]): 86%
